Results published in ChEMBL document CHEMBL1124846, “Synthesis, antiproliferative, and antiviral activity of certain 4-substituted and 4,5-disubstituted 7-[(1,3-dihydroxy-2-propoxy)methyl]pyrrolo[2,3-d]pyrimidines” (J Med Chem, 1990).
Values joined by “and” are separate entries in the source; they are usually repeats but may differ in a detail not shown here. Equal entries are not always repeated.

Legend:
[1] = Cytotoxic activity against BSC cells; type: cell-based; details: Cercopithecidae
Method in brief: (§1)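 Cytotoxicity was scored visually in uninfected HFF or BSC-1 monolayers within the plaque-reduction assays. Drug-induced cytopathology was read at 35- and 60-fold magnification on a 0 to 4+ scale on the day plaques were stained and counted.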

[2] = tested on: Human alphaherpesvirus 1; assay: Inhibition of herpes simplex virus (HSV-1) in plaque reduction assay; type: functional, organism-based
Method in brief: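 HSV-1 S-148 strain plaque reduction in BSC-1 monkey kidney monolayers, with about 100 PFU inoculum and compound dissolved in the overlay medium. IC50 came from linear regression of percent inhibition against log concentration, with a positive control in each set.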

[3] = tested on: Human betaherpesvirus 5; assay: Inhibition of human cytomegalovirus (HCMV) in plaque reduction assay; type: functional, organism-based
Method in brief: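 HCMV Towne strain (plaque-purified P0) plaque reduction in HFF monolayers in MEM(E) with 10% FBS. Inoculum held about 50 PFU, with compound dissolved in the overlay medium. IC50 came from linear regression of percent inhibition against log concentration, with ganciclovir or acyclovir positive controls in every set; two to five experiments.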

[4] = Cytotoxic activity against HFF cells.; type: cell-based; details: Homo sapiens; method in brief: as §1
[5] = tested on: L1210; assay: In vitro inhibition of L1210 cell growth.; type: functional, Mus musculus; design: concentration or dose not given beside the values
Method in brief: (§2)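 Murine L1210 leukemia cells in static suspension culture in Fischer's medium with compound for 4 days. Growth rate is the ratio of control to treated population doubling time; where the rate changed, the final rate was used. IC50 is the concentration giving 50% of control growth rate; single-concentration value at 100 μM.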

[6] = Compound was evaluated for cytotoxic activity against BSC cells; type: cell-based; details: Cercopithecidae
Method in brief: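 Visual cytotoxicity in uninfected areas of plaque-reduction cultures. HFF cells grown in MEM(E) + 10% FBS for HCMV (Towne) assays; BSC-1 cells for HSV-1 (S-148) assays. Drug in overlay medium. Cytopathology scored 0 to 4+ at 35- and 60-fold magnification on the staining day.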

[7] = tested on: Human alphaherpesvirus 1; assay: Inhibition of herpes simplex virus (HSV-1) in yield reduction assay; type: functional, organism-based
[8] = tested on: Neoplastic cell line; assay: Compound was evaluated for cytotoxic activity against KB cells; type: cell-based; details: Homo sapiens
Method in brief: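 KB cells grown in MEM(H) + 5% FBS. Compound effects measured on radiolabelled precursor incorporation into DNA, RNA and protein. IC50s from linear regression of percent inhibition vs log concentration. The three IC50s were averaged, with 2–5 experiments averaged. Runs rejected if the acyclovir/ganciclovir control deviated >1.5 SD from its mean.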

[9] = tested on: Mus musculus; assay: Compound was evaluated for percent mortality of mice inoculated with murine cytomegalovirus at a concentration of 5.6 mg/kg at 48 h; type: ADME, organism-based; design: dose 5.6 mg/kg; details: in vivo
Method in brief: (§3)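 Three-week-old female Swiss Webster mice infected ip with 2×10^5 PFU MCMV Smith strain; groups of 15 given drug ip twice daily for 5 days, starting 6, 24 or 48 h after inoculation. Toxicity controls received drug without virus. Mortality followed daily for 21 days; final mortality compared with placebo by Fisher Exact Test.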

[10] = tested on: Mus musculus; assay: Compound was evaluated for percent mortality of mice inoculated with murine cytomegalovirus at a concentration of 5.6 mg/kg at 6 h; type: ADME, organism-based; design: dose 5.6 mg/kg; details: in vivo; method in brief: as §3
[11] = tested on: Mus musculus; assay: Compound was evaluated for percent mortality of mice inoculated with murine cytomegalovirus at a concentration of 0.6 mg/kg at 24 h; type: organism-based; design: dose 0.6 mg/kg; details: in vivo
Method in brief: (§4)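 Three-week-old female Swiss Webster mice inoculated ip with 2×10^5 PFU MCMV Smith strain. Groups of 15 dosed ip twice daily for 5 days, starting 6, 24 or 48 h post-inoculation. Held 21 days with daily mortality checks. Final mortality and mean day of death (dying animals) computed. Mortality versus placebo by Fisher Exact Test, MDD by Mann–Whitney U-rank test.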

[12] = tested on: Mus musculus; assay: Compound was evaluated for percent mortality of mice inoculated with murine cytomegalovirus at a concentration of 0.6 mg/kg at 48 h; type: organism-based; design: dose 0.6 mg/kg; details: in vivo; method in brief: as §4
[13] = tested on: Mus musculus; assay: Compound was evaluated for percent mortality of mice inoculated with murine cytomegalovirus at a concentration of 0.6 mg/kg at 6 h; type: organism-based; design: dose 0.6 mg/kg; details: in vivo; method in brief: as §4
[14] = tested on: Mus musculus; assay: Compound was evaluated for percent mortality of mice inoculated with murine cytomegalovirus at a concentration of 1.9 mg/kg at 24 h; type: organism-based; design: dose 1.9 mg/kg; details: in vivo; method in brief: as §4
[15] = tested on: Mus musculus; assay: Compound was evaluated for percent mortality of mice inoculated with murine cytomegalovirus at a concentration of 1.9 mg/kg at 48 h; type: organism-based; design: dose 1.9 mg/kg; details: in vivo; method in brief: as §4
[16] = tested on: Mus musculus; assay: Compound was evaluated for percent mortality of mice inoculated with murine cytomegalovirus at a concentration of 1.9 mg/kg at 6 h; type: organism-based; design: dose 1.9 mg/kg; details: in vivo; method in brief: as §4
[17] = tested on: Mus musculus; assay: Compound was evaluated for percent mortality of mice inoculated with murine cytomegalovirus at a concentration of 16.7 mg/kg at 24 h; type: organism-based; design: dose 16.7 mg/kg; details: in vivo; method in brief: as §4
[18] = tested on: Mus musculus; assay: Compound was evaluated for percent mortality of mice inoculated with murine cytomegalovirus at a concentration of 16.7 mg/kg at 48 h; type: organism-based; design: dose 16.7 mg/kg; details: in vivo; method in brief: as §4
[19] = tested on: Mus musculus; assay: Compound was evaluated for percent mortality of mice inoculated with murine cytomegalovirus at a concentration of 16.7 mg/kg at 6 h; type: organism-based; design: dose 16.7 mg/kg; details: in vivo; method in brief: as §4
[20] = tested on: Mus musculus; assay: Compound was evaluated for percent mortality of mice inoculated with murine cytomegalovirus at a concentration of 5.6 mg/kg at 24 h; type: ADME, organism-based; design: dose 5.6 mg/kg; details: in vivo; method in brief: as §3
[21] = tested on: Mus musculus; assay: Compound was evaluated for 15 mice treated ip twice daily for 5 days at a dose of 0.6 mg/kg at 24 h followed (MCMV) virus inoculation; type: functional; details: route intraperitoneal; method in brief: as §4
[22] = tested on: Mus musculus; assay: Compound was evaluated for 15 mice treated ip twice daily for 5 days at a dose of 0.6 mg/kg at 48 h followed (MCMV) virus inoculation; type: functional; details: route intraperitoneal; method in brief: as §4
[23] = tested on: Mus musculus; assay: Compound was evaluated for 15 mice treated ip twice daily for 5 days at a dose of 0.6 mg/kg at 6 hr followed (MCMV) virus inoculation; type: functional; details: route intraperitoneal; method in brief: as §4
[24] = tested on: Mus musculus; assay: Compound was evaluated for 15 mice treated ip twice daily for 5 days at a dose of 1.9 mg/kg at 24 hr followed (MCMV) virus inoculation; type: functional; details: route intraperitoneal; method in brief: as §4
[25] = tested on: Mus musculus; assay: Compound was evaluated for 15 mice treated ip twice daily for 5 days at a dose of 1.9 mg/kg at 48 hr followed (MCMV) virus inoculation; type: functional; details: route intraperitoneal; method in brief: as §4
[26] = tested on: Mus musculus; assay: Compound was evaluated for 15 mice treated ip twice daily for 5 days at a dose of 1.9 mg/kg at 6 hr followed (MCMV) virus inoculation; type: functional; details: route intraperitoneal; method in brief: as §4
[27] = tested on: Mus musculus; assay: Compound was evaluated for 15 mice treated ip twice daily for 5 days at a dose of 16.7 mg/kg at 24 hr followed (MCMV) virus inoculation; type: functional; details: route intraperitoneal; method in brief: as §4
[28] = tested on: Mus musculus; assay: Compound was evaluated for 15 mice treated ip twice daily for 5 days at a dose of 16.7 mg/kg at 48 hr followed (MCMV) virus inoculation; type: functional; details: route intraperitoneal; method in brief: as §4
[29] = tested on: Mus musculus; assay: Compound was evaluated for 15 mice treated ip twice daily for 5 days at a dose of 16.7 mg/kg at 6 hr followed (MCMV) virus inoculation; type: functional; details: route intraperitoneal; method in brief: as §4
[30] = tested on: Mus musculus; assay: Compound was evaluated for 15 mice treated ip twice daily for 5 days at a dose of 5.6 mg/kg at 24 hr followed (MCMV) virus inoculation; type: functional; details: route intraperitoneal; method in brief: as §4
[31] = tested on: Mus musculus; assay: Compound was evaluated for 15 mice treated ip twice daily for 5 days at a dose of 5.6 mg/kg at 48 hr followed (MCMV) virus inoculation; type: functional; details: route intraperitoneal; method in brief: as §4
[32] = tested on: Mus musculus; assay: Compound was evaluated for 15 mice treated ip twice daily for 5 days at a dose of 5.6 mg/kg at 6 hr followed (MCMV) virus inoculation; type: functional; details: route intraperitoneal; method in brief: as §4
[33] = tested on: Mus musculus; assay: Compound was evaluated for mean day of death at 0.6 mg/kg at 48 h; type: functional; method in brief: as §4
[34] = tested on: Mus musculus; assay: Compound was evaluated for mean day of death at 0.6 mg/kg at 6 h; type: functional; method in brief: as §4
[35] = tested on: Mus musculus; assay: Compound was evaluated for mean day of death at 1.9 mg/kg at 24 h; type: functional; method in brief: as §4
[36] = tested on: Mus musculus; assay: Compound was evaluated for mean day of death at 1.9 mg/kg at 48 h; type: functional; method in brief: as §4
[37] = tested on: Mus musculus; assay: Compound was evaluated for mean day of death at 1.9 mg/kg at 6 h; type: functional; method in brief: as §4
[38] = tested on: Mus musculus; assay: Compound was evaluated for mean day of death at 16.7 mg/kg at 24 h; type: functional; method in brief: as §4
[39] = tested on: Mus musculus; assay: Compound was evaluated for mean day of death at 16.7 mg/kg at 48 h; type: functional; method in brief: as §4
[40] = tested on: Mus musculus; assay: Compound was evaluated for mean day of death at 16.7 mg/kg at 6 h; type: functional; method in brief: as §4
[41] = tested on: Mus musculus; assay: Compound was evaluated for mean day of death at 5.6 mg/kg at 24 h; type: functional; method in brief: as §4
[42] = tested on: Mus musculus; assay: Compound was evaluated for mean day of death at 5.6 mg/kg at 48 h; type: functional; method in brief: as §4
[43] = tested on: Mus musculus; assay: Compound was evaluated for mean day of death at 5.6 mg/kg at 6 h; type: functional; method in brief: as §4
[44] = tested on: Mus musculus; assay: Compound was evaluated for mean day of death at 0.6 mg/kg at 24 h; type: functional; method in brief: as §4
[45] = tested on: Neoplastic cell line; assay: Cytotoxic activity against KB cells.; type: cell-based; details: Homo sapiens
Method in brief: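 KB cells (human oral epidermoid carcinoma) grown in MEM(H) with 5% FBS. Compound effect on incorporation of radiolabelled precursors into DNA, RNA and protein was measured. IC50s came from linear regression of percent inhibition against log concentration, and the three IC50s were averaged.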

[46] = tested on: L1210; assay: In vitro inhibition of L1210 cell growth to half of the control rate; type: functional, cell-based; details: Mus musculus; method in brief: as §2

SMILES: CNc1ncnc2c1c(Br)cn2COC(CO)CO
- IC50 [1]: > 100 µM
- IC50 [2]: > 100 µM
- IC50 ([3]; Human betaherpesvirus 5): > 100 µM
- IC50 [4]: > 100 µM
- Activity [5]: 100%

SMILES: Nc1nc2c(ncn2COC(CO)CO)c(=O)[nH]1 [GANCICLOVIR]
- IC50 [6]: > 100 µM
- IC50 [2]: 4.5 µM
- IC90 [7]: 1.2 µM
- IC50 [3]: 8.7 µM
- IC50 [8]: > 100 µM
- Mortality [9]: 67%
- Mortality [10]: 33%
- Mortality [11]: 80%
- Mortality [12]: 93%
- Mortality [13]: 93%
- Mortality [14]: 80%
- Mortality [15]: 73%
- Mortality [16]: 33%
- Mortality [17]: 47%
- Mortality [18]: 53%
- Mortality [19]: 27%
- Mortality [20]: 47%
- Activity [21]: 12
- Activity [22]: 14
- Activity [23]: 14
- Activity [24]: 12
- Activity [25]: 11
- Activity [26]: 5
- Activity [27]: 7
- Activity [28]: 8
- Activity [29]: 4
- Activity [30]: 7
- Activity [31]: 10
- Activity [32]: 5
- MDD [33]: 5.3
- MDD [34]: 4.6
- MDD [35]: 4.9
- MDD [36]: 4.9
- MDD [37]: 5.4
- MDD [38]: 5.3
- MDD [39]: 5.5
- MDD [40]: 3.8
- MDD [41]: 5.3
- MDD [42]: 5.5
- MDD [43]: 4.2
- MDD [44]: 5.4

SMILES: CCNc1ncnc2c1c(Br)cn2COC(CO)CO
- IC50 [1]: > 100 µM
- IC50 [2]: > 100 µM
- IC50 ([3]; Human betaherpesvirus 5): > 100 µM
- IC50 [4]: > 100 µM
- Activity [5]: 95%

SMILES: OCC(CO)OCn1cc(Br)c2c(NO)ncnc21
- IC50 [2]: 2.9 µM
- IC90 [7]: > 100 µM
- IC50 [3]: 1.2 µM and 10 µM
- IC50 [4]: > 100 µM
- IC50 [45]: 320 µM
- Activity [5]: 0%
- IC50 [46]: 3.7 µM
